The list is not random: actives were taken first. Their share in the collection is about 3.4%.
TRPML3 ag = human TRPML3 channel agonists, primary screen, cell-based, HEK293 TRPML3-YFP, Fluo-8 calcium fluorescence, 3 µM | actives 0.29% (n = 220,000) | AID 1448, 2008 | Mucolipin-3 (Homo sapiens), Q8TDD5 | 100% = the carbachol control signal | activation, % at 3 µM;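 active means activation above its plate's cutoff, the mean activation of the plate's test wells plus 3 SD, cut at about 12% in these data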;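 further: 0% = DMSO only wells and 100% = carbachol wells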
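system = HEK293 cells stably carrying human TRPML3-YFP | doses = one concentration, 3 µM nominal, 0.3% DMSO | timing = dye loading 1 h 37 °C then 30 min ambient, 125 s read | detection = Fluo-8 calcium dye fluorescence, ex 470-495, em 515-575 nm | benchmarks = high control carbachol 87 µM, low control DMSO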
GPR7 antag = GPR7 receptor antagonists, primary screen, cell-based, fluorescence, single concentration; inhibition, % at 4.4 µM; GPR7-expressing cells, fluorescence antagonist assay; actives 1.1% (n = 290,000); Neuropeptides B/W receptor type 1 (Homo sapiens), P48145; in the data active means inhibition above about 16%, passing the limit was not always enough;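 further: cells stimulated with the agonist NPW; 0% = agonist with vehicle and 100% = vehicle without agonist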
LANA-H2A inh = blockers of LANA interaction with H2A/H2B – biochemical, FP readout, HTS, primary screen; Protein LANA1 (Human herpesvirus 8 type P (isolate GK18)), Q9QR71; cell-free LANA-H2A/H2B peptide, fluorescence polarization; inhibition, % (test concentration not listed); actives 0.6% (n = 320,000); in the data active means inhibition mostly above about 10%, no sharp cut-off; inactive means mostly below about 6.7%
Target sequence (Q9QR71 whole entry, looked up): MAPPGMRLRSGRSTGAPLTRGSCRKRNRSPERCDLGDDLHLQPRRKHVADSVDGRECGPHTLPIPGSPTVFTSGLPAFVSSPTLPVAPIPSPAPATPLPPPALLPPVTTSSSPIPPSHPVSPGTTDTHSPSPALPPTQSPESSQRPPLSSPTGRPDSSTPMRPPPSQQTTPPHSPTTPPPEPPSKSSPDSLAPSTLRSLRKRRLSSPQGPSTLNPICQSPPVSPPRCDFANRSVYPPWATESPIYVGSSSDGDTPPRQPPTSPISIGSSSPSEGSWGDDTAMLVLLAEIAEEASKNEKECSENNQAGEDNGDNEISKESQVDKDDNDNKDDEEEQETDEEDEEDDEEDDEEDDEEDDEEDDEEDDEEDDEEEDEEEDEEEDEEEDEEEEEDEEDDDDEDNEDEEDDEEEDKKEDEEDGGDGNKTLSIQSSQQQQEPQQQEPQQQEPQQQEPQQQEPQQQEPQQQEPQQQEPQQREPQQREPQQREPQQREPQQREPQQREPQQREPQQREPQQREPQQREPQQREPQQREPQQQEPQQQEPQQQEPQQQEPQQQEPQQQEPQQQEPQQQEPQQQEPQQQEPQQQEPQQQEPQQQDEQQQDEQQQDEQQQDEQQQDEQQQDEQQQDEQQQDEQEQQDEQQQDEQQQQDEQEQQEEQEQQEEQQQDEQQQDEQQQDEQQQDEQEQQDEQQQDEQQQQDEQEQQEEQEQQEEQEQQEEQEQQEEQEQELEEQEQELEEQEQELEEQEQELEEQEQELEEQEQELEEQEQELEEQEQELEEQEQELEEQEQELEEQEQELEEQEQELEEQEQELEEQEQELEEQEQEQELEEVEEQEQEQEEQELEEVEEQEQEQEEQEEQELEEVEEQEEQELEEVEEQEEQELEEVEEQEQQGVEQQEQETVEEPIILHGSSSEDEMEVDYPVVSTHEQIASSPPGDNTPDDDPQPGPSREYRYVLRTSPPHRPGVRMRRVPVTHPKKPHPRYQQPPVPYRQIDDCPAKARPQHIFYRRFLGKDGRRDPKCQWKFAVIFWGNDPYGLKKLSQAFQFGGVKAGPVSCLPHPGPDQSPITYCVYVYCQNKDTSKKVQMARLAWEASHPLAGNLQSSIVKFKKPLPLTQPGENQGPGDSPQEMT
TAAR1 ag = human TAAR1 agonists, primary screen, Fluo-8 calcium fluorescence, CHO RD-HGA16 cells. Trace amine-associated receptor 1 (Homo sapiens), Q96RJ0. vehicle wells 0%, saturating PEA agonist 100%. activation, % at 3 µM. actives 0.99% (n = 360,000);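 active means activation above the mean activation of all test compounds in the run plus 3 SD, cut at about 38% in these data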
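System: CHO-derived RD-HGA16 cells with stable Gα16 and human TAAR1. Times: 17-24 h plating, Fluo-8 75 min 37 °C, 30 min RT. Measured by: calcium-sensitive Fluo-8 signal, excitation 470-495, emission 515-575 nm. Read-out basis: % activation relative to PEA EC100 response. Control set: DMSO and PEA EC100. Repeats: no replicates (n 1).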
TRPN1 ag = zebrafish TRPN1 channel agonists, primary screen, cell-based, HEK293, calcium fluorescence; HEK293 zebrafish TRPN1-YFP, Fluo-8 calcium fluorescence; 100% = response to 87 µM carbachol; activation, % at 3 µM; actives 0.18% (n = 220,000);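 active means activation above its plate's cutoff, the mean activation of test wells on that plate plus 3 SD, cut at about 19% in these data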;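 further: 0% = DMSO alone and 100% = 87 µM carbachol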
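System: zebrafish TRPN1-YFP in HEK293 cells / Dosing: 3 µM single point / Timing: dye loading 1 h at 37 °C, then 30 min room temperature / Signal: Fluo-8 calcium fluorescence, excitation 470-495 nm, emission 515-575 nm / Read-out basis: percent activation from peak over basal fluorescence ratio, control-normalized / Control set: high carbachol 87 µM, low DMSO alone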
TAAR1 antag = human TAAR1 antagonists, primary screen, Fluo-8 calcium fluorescence, CHO RD-HGA16 cells; Trace amine-associated receptor 1 (Homo sapiens), Q96RJ0; antagonist; inhibition, % at 3 µM; actives 1.5% (n = 360,000);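 active means inhibition above a per-plate cutoff, the mean inhibition of test compounds on that plate plus 3 SD, cut at about 49% in these data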;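 further: 0% = DMSO plus EC80 beta-PEA response and 100% = DMSO alone without agonist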
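Test system: RD-HGA16 CHO cells with stable hTAAR1 and Gα16 / Probe or stimulus: EC80 β-phenethylamine stimulus / Times: seeding 17-24 h prior, 75-min 37 °C, 30-min RT dye loading / Detection: Fluo-8 calcium-sensitive fluorescence / Read-out basis: % inhibition scaled between DMSO and EC80 PEA controls / Repeats: singlicate, one well per test compound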
TAAR1 nonsel count = nonselective antagonists in TAAR1 counter-screen cells, counter-screen for hTAAR1 antagonist project, cell-based, fluorescence, calcium | inhibition, % at 3 µM | counterscreen cell line, antagonist mode | shares compounds with TAAR1 antag | AID 651780, 2012 | actives 77% (n = 2,400); in the data active means inhibition above about 22%;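 further: CHO-Ga16 host cells stimulated with ATP at an EC80 level; 0% = agonist EC80 plus vehicle and 100% = vehicle without agonist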
TAAR1 ant conf = human TAAR1 antagonists, retest of hits, confirmation, cell-based, fluorescence | shares compounds with TAAR1 antag | TAAR1-expressing cells, fluorescence antagonist read-out | inhibition, % at 3 µM | actives 40% (n = 2,400) | AID 651785, 2012; in the data active means inhibition above about 49%;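 further: CHO-Ga16 host cells challenged with agonist PEA near its EC80; 0% = agonist at EC80 plus vehicle and 100% = vehicle with no agonist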
Ga16 ag counter = calcium activation in Ga16-expressing cells, counter-screen for TAAR1 antagonist project, cell-based, fluorescence; shares compounds with TAAR1 antag; agonist counterscreen; activation, % at 3 µM; actives 18% (n = 2,400); AID 651953, 2012; in the data active means activation above about 12%;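 further: 0% = vehicle wells and 100% = saturating stimulus response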
TAAR1 ag count = TAAR1 activation by candidate antagonists – cell-based, fluorescence, counter-screen for TAAR1 antagonist project | shares compounds with TAAR1 antag | hTAAR1 cell line, agonist mode | activation, % at 3 µM | actives 2% (n = 2,400) | AID 651955, 2012; in the data active means activation above about 37%;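 further: CHO cells stably expressing TAAR1 with calcium dye readout; 0% = DMSO vehicle and 100% = full agonist response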
An asterisk follows results filed as active; / = no result shown.

SMILES | TRPML3 ag | GPR7 antag | LANA-H2A inh | TAAR1 ag | TRPN1 ag | TAAR1 antag | TAAR1 nonsel count | TAAR1 ant conf | Ga16 ag counter | TAAR1 ag count
CCN(CC)CCNc1ncnc2c1[nH]c1ccc(OC)cc12 | 0 | -8 | -5 | / | 2 | / | / | / | / | /
O=C1Nc2ccc(Br)cc2C1=C1CCCCC1 | / | -7 | -3 | 13 | / | 76* | 17 | 36 | 6 | 7
CCn1c2c(n(C(C)=O)c1=O)C[C@@H](c1ccccc1)[C@@H](C)[C@@H](C(=O)N1CCCC1)C2 | / | / | / | 1 | / | -20 | / | / | / | /
Cc1ccc2nc(-c3ccc(CN4CCC5(CC4)CNc4ccccc45)cc3)c(-c3ccccc3)nc2c1 | / | / | / | 0 | / | 22 | / | / | / | /
Cn1cc(CCOCc2ccccn2)c2ccccc21 | / | / | / | 1 | / | -22 | / | / | / | /
Cc1ccc(SCC(=O)Nc2cccc(-c3nnc(-c4ccco4)o3)c2)cc1 | 0 | -5 | -1 | 12 | 1 | 65* | 38* | 52* | 10 | 8
O=C(O)c1cccc(N2C(=O)c3ccc(Oc4ccc(Cl)cc4)cc3C2=O)c1 | 1 | -14 | -6 | 10 | -1 | 2 | / | / | / | /
COc1cccc(OC)c1C(=O)Nc1cc(C)nn1-c1nc2ccccc2[nH]1 | 0 | -28 | 1 | 8 | -1 | 69* | 28* | 49* | 4 | 0
COC(=O)C1=C(C)N(Cc2ccc(C(F)(F)F)cc2)C(=NCc2ccccc2)NC1c1cccc(Cl)c1 (centres undefined) | / | / | / | 27 | / | 60* | 39* | 37 | 13* | 35
C[C@@H](NC(=O)c1nc[nH]c1C(=O)NCC(=O)OCc1ccccc1)c1ccccc1 | / | -8 | 3 | 15 | / | 68* | 32* | 55* | 8 | 10
Cc1cc(Cl)ccc1OCC(=O)NNC(=O)C1CCN(c2ncnc3sc(C)c(C)c23)CC1 | / | / | -5 | 19 | / | 78* | 39* | 52* | 14* | 21
Cc1ccc(S(=O)(=O)Nc2ccccc2N=Cc2ccc([N+](=O)[O-])cc2[N+](=O)[O-])cc1 | / | / | / | 13 | / | 64* | -4 | -3 | 0 | 6
CN(C)C(=O)COC(=O)c1ccccc1OCC(=O)Nc1ccc(SC(F)F)cc1 | 1 | -6 | 0 | 17 | 7 | 64* | 32* | 51* | 11 | 8
CCN(CC(=O)Nc1c(F)cccc1F)C(=O)C1CCN(c2ncnc3sc(C)c(C)c23)CC1 | / | / | 3 | 13 | / | 58* | 23* | 39 | 8 | 5
Cc1ccc(S(=O)(=O)N2CCOCC2)cc1C(=O)NCCN1C(=O)S/C(=C\c2ccccc2Cl)C1=O | 0 | -11 | -7 | 20 | 0 | 67* | 37* | 52* | 14* | 14
COC(=O)c1ccccc1SCc1csc(C)n1 | / | -9 | 6 | 1 | / | -17 | / | / | / | /
CC(C)c1ccc(NC(=O)N(CCc2nc3ccccc3[nH]2)C2CCCC2)cc1 | 0 | 7 | 3 | 4 | -2 | 54* | 30* | 38 | 5 | 6
O=C(CSc1ccc(Cl)cc1)Nc1cccc(-c2nnc(-c3ccco3)o2)c1 | 1 | -14 | 2 | 6 | 1 | 13 | / | / | / | /
CCOC(=O)C1CCN(C(=O)/C=C/c2ccc3c(c2)OCO3)CC1 | / | -1 | -1 | 7 | / | -16 | / | / | / | /
CC(=O)CCN1CCSCCS1(=O)=O | / | / | / | 0 | / | 9 | / | / | / | /
O=C(CCS(=O)(=O)c1ccc2c(c1)NC(=O)CS2)NCCc1ccc(Cl)cc1 | / | -5 | -1 | 5 | / | -3 | / | / | / | /
COc1ccc(-c2cc(NC(=O)Cc3c[nH]c4ccccc34)ccc2Nc2cccnc2)cc1F | / | / | / | 20 | / | 90* | 39* | 65* | 10 | 12
COc1ccccc1CN1CCNC(=O)C1CC(=O)N(C)C1CCOCC1 (centres undefined) | / | / | / | 1 | / | -15 | / | / | / | /
NC(=O)c1ccsc1NC(=O)CN1CCN(S(=O)(=O)c2ccccc2C(F)(F)F)CC1 | / | / | / | 20 | / | 89* | 30* | 65* | 20* | 34
COc1nc(C)cc(C)c1S(=O)(=O)c1ccccc1C | / | -14 | 0 | 0 | / | -6 | / | / | / | /
SMILES | TRPML3 ag | GPR7 antag | LANA-H2A inh | TAAR1 ag | TRPN1 ag | TAAR1 antag | TAAR1 nonsel count | TAAR1 ant conf | Ga16 ag counter | TAAR1 ag count
CC1=CC(=C2C(=O)c3ccccc3C2=O)C=C(C)O1 | 1 | -2 | -9 | -1 | 0 | 0 | / | / | / | /
C[C@H](NC(=O)c1nc[nH]c1C(=O)N[C@@H](C)C(=O)OCc1ccccc1)C(=O)OCc1ccccc1 | / | -10 | -2 | 6 | / | 58* | 20 | 36 | 2 | 0
COC(=O)c1cc2c(c3c4cc(C)ccc4n(S(=O)(=O)c4ccc(C)cc4)c13)C(=O)N(Cc1ccc(C(F)(F)F)cc1)C2 | / | / | / | 0 | / | -16 | / | / | / | /
Cc1c(NC(=O)c2cc(-c3ccc(F)cc3)nc3ccccc23)c(=O)n(-c2ccccc2)n1C | / | / | -2 | 15 | / | 61* | 25* | 46 | 8 | 10
CCCCC(=O)N(C)c1c(CC)nc2c(OCC(=O)c3ccc(F)cc3)cccn12 | / | / | / | 4 | / | 3 | / | / | / | /
Cc1ccc(OCC(=O)NNC(=O)C2CCN(c3ncnc4sc(C)c(C)c34)CC2)cc1 | / | / | 1 | 8 | / | 50* | 26* | 27 | 11 | 22
CCCn1c(SCC(=O)c2c(C)[nH]c(C)c2C(=O)OCC)nc2ccccc21 | 0 | -1 | -6 | 12 | -2 | 49* | 18 | 34 | 10 | 15
COC(=O)Cc1nnn2c1[C@@H](C)[C@@H](c1ccccc1Br)OC[C@@H]2c1ccccc1 | / | / | / | 5 | / | -15 | / | / | / | /
